Assay results taken from ChEMBL document CHEMBL2016497, “Analogs of the RSK inhibitor SL0101: optimization of in vitro biological stability” (Bioorg Med Chem Lett, 2012).
Activity calls are given as the source filed them. The rule behind the calls is not given here.

Columns and labels:
MCF7 [1] = assay: Antiproliferative activity against human MCF7 cells at 100 uM after 96 hrs by CellTiter-GloTM assay; type: functional, cell-based
How it was run: (§1)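 Stability time course: MCF7 cells given inhibitor (100μM) at plating (time 0); percentage of growth measured at set time points versus vehicle. n=3 in quadruplicate.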

MCF7 [2] = assay: Antiproliferative activity against human MCF7 cells at 100 uM after 144 hrs by CellTiter-GloTM assay; type: functional, cell-based; how it was run: as §1
[3] = molecular target: Ribosomal protein S6 kinase alpha-3 (Homo sapiens, UniProt P51812); assay: Inhibition of His-tagged RSK2 expressed in Sf9 cells using ERalpha-Ser167 RLASTND as substrate after 120 mins by chemiluminescence assay
Ribosomal protein S6 kinase alpha-3, sequence (P51812 whole entry): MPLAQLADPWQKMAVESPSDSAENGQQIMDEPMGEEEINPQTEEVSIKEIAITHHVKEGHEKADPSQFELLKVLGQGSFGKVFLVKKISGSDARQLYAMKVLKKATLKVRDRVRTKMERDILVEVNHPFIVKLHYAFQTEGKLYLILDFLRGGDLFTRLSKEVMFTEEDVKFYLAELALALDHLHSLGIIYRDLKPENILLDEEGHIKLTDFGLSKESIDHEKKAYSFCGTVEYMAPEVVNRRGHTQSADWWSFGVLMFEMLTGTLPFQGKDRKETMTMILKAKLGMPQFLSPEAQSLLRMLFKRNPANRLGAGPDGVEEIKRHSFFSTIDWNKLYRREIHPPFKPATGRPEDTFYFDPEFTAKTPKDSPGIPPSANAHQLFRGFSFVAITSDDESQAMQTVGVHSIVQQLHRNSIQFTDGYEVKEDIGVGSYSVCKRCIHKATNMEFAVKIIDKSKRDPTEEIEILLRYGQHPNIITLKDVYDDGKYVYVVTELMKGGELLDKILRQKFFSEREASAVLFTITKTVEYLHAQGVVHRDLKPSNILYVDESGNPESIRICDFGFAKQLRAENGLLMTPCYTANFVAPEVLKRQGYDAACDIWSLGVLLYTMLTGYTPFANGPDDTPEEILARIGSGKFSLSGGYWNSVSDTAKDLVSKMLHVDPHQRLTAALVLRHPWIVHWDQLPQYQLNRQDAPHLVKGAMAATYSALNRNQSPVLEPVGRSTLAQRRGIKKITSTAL

MCF7 [4] = assay: Antiproliferative activity against human MCF7 cells after 48 hrs by CellTiter-GloTM assay; type: functional, cell-based; settings: MCF7, 48 h
MCF7 [5] = assay: Antiproliferative activity against human MCF7 cells at 100 uM after 48 hrs by CellTiter-GloTM assay; type: functional, cell-based; how it was run: as §1
[6] = Solubility of the compound; type: physicochemical
MCF7 [7] = assay: Down regulation of cyclin D1 level in human MCF7 cells at 100 uM at 48 hrs by immunoblotting analysis relative to control; type: functional, cell-based
How it was run: (§2)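 MCF7 cells treated at 100 μM; at each time point cells were lysed and lysates immunoblotted for cyclin D1 versus control, each compound analyzed on a single membrane.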

MCF7 [8] = assay: Antiproliferative activity against human MCF7 cells at 50 uM after 48 hrs by CellTiter-GloTM assay; type: functional, cell-based
How it was run: (§3)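 MCF-10A and MCF7 cells exposed to inhibitor at 50 μM; growth compared with vehicle. n=3 in quadruplicate.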

MCF-10A = assay: Antiproliferative activity against human MCF10A cells at 50 uM after 48 hrs by CellTiter-GloTM assay; type: cell-based; how it was run: as §3
MCF7 [9] = assay: Down regulation of cyclin D1 level in human MCF7 cells at 100 uM at 96 hrs by immunoblotting analysis relative to control; type: functional, cell-based; how it was run: as §2

SMILES	Activity (MCF7 [1])	Activity (MCF7 [2])	IC50 (MCF7 [4]) [µM]	Activity (MCF7 [5])	solubility [6]	further results
CC(=O)CO[C@@H]1[C@@H](OCC(C)=O)[C@@H](O)[C@H](Oc2c(-c3ccc(O)cc3)oc3cc(O)cc(O)c3c2=O)O[C@H]1C	inactive	inactive	34.1	inactive		IC50 [3]: 0.252 µM
C[C@@H]1O[C@@H](Oc2c(-c3ccc(O)cc3)oc3cc(O)cc(O)c3c2=O)[C@H](O)[C@H](OC(=O)N2CCCC2)[C@H]1OC(=O)N1CCCC1					Insoluble	
C[C@@H]1O[C@@H](Oc2c(-c3ccc(O)cc3)oc3cc(O)cc(O)c3c2=O)[C@H](O)[C@H](OC(=O)N(C)C)[C@H]1OC(=O)N(C)C					Insoluble	
CC(=O)O[C@@H]1[C@@H](OC(C)=O)[C@@H](O)[C@H](Oc2c(-c3ccc(O)cc3)oc3cc(O)cc(O)c3c2=O)O[C@H]1C	inactive	inactive	45.6	Active		Activity (MCF7 [7]): Active; Activity (MCF7 [8]): Active; Activity (MCF-10A): Non-toxic; Activity (MCF7 [9]): inactive
C[C@@H]1O[C@@H](Oc2c(-c3ccc(O)cc3)oc3cc(O)cc(O)c3c2=O)[C@H](O)[C@H](OC(=O)N2CCOCC2)[C@H]1OC(=O)N1CCOCC1					soluble	
